In PubChem BioAssay:
Calls of active or inactive are those of the source.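 How the source made its calls, unless noted: active means GFP response above 150% of the DMSO level; inconclusive means fewer than 70 events counted for a yeast strain; inactive means the rest.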

What was measured:
[1] = hit retest on RPL19A-GFP reporter strain – cell-based, S. cerevisiae, flow cytometry, cherry picks, mother/daughter gates, confirmation (AID 2270;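 active means GFP response below 50% of the DMSO control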); settings: 3 h, at 10 µM, stronger effect = lower value, 100 = same GFP as DMSO wells
[2] = yeast TOR pathway reporter LAP4-GFP change – cell-based, cherry picks, flow cytometry, mother/daughter gates, confirmation (AID 2271;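 active means GFP response above 150% of the DMSO control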;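 further: ratio of sample to DMSO plate mean so 100% equals DMSO level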); settings: S. cerevisiae LAP4-GFP strain, 3 h, at 10 µM, stronger effect = higher value, 100 means same as DMSO control
Method in brief: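 System: Alexa 633-stained baker's yeast GFP-fusion strain; quantity: 0.2 OD600 cells; timing: compound exposure 3 h at 30 °C, end-over-end rotation; detection: HT flow cytometry, GFP fluorescence channel; measure: per-gate (all, mother, daughter) GFP response vs DMSO; control set: DMSO-only negative wells, rapamycin 400 ng/mL positive wells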

[3] = TOR pathway reporter MEP2-GFP, retest of hits – S. cerevisiae, flow cytometry GFP, cherry picks, confirmation (AID 2272;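 active means GFP response above 150% of the DMSO control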;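 further: ratio of well signal to plate DMSO mean so 100% equals DMSO level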); settings: S. cerevisiae MEP2-GFP strain, 3 h, at 10 µM, stronger effect = higher value
[4] = yeast AGP1-GFP fluorescence change, single-dose – cell-based, flow cytometry, S. cerevisiae, cherry picks, confirmation (AID 2273);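 further: median GFP channel fluorescence over the whole cell population gate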; settings: S. cerevisiae AGP1-GFP strain, 3 h, at 10 µM
[5] = TOR pathway CIT2 reporter hit retest – S. cerevisiae, GFP fusion, cherry picks, mother/daughter gates, confirmation (AID 2274); settings: S. cerevisiae CIT2-GFP strain, flow cytometry, 3 h, at 10 µM, stronger effect = higher value
[6] = measured here: daughter cell gate
[7] = measured here: mother cell gate
[8] = measured here: daughter cell gate response
[9] = measured here: mother cell gate response

SMILES | GFP response vs DMSO [1] | GFP response vs DMSO [1, 6] [%] | GFP response vs DMSO [1, 7] [%] | GFP response relative to DMSO [2] | GFP response relative to DMSO [2, 8] [%] | GFP response relative to DMSO [2, 9] [%] | GFP response vs DMSO [3] | GFP response, % of DMSO [4] | GFP response, % of DMSO [5] | GFP response, % of DMSO [5, 6] [%] | GFP response, % of DMSO [5, 7] [%]
Oc1ccc(/C=N/Nc2nc(-c3cccnc3)nc3ccccc23)c(O)c1 | 93.5% (inactive) | 95.3 | 94.6 | 83.8% (inactive) | 84.2 | 82.7 | 101% (inactive) | 101% (inactive) | 106% (inactive) | 108 | 105
Cc1ccc(Cl)cc1N1CCN(C(=O)CSc2ccsc2[N+](=O)[O-])CC1 | 98% (inactive) | 97.4 | 97.8 | 97% (inactive) | 95.9 | 96.2 | 101% (inactive) | 99.4% (inactive) | 100% (inactive) | 99.2 | 99.3
Cn1c(N2CCCC2)nc2c1c(=O)n(Cc1ccc(Cl)cc1)c(=O)n2C | 91.8% (inactive) | 84.5 | 87.5 | 126% (inactive) | 109 | 121 | 94.7% (inactive) | 98.4% (inactive) | 81.4% (inactive) | 77.5 | 76
CCCc1nnc(N2C(=O)c3cccc4cccc(c34)C2=O)s1 | 103% (inactive) | 103 | 102 | 115% (inactive) | 104 | 113 | 103% (inactive) | 108% (inactive) | 113% (inactive) | 106 | 115
COc1ccc(N2C(=O)C(Cl)=C(Nc3c(C)n(C)n(-c4ccccc4)c3=O)C2=O)cc1 | 102% (inactive) | 106 | 101 | 100% (inactive) | 101 | 101 | 99.5% (inactive) | 89% (inactive) | 92.1% (inactive) | 87.2 | 87.5
CN(C)c1ccc(N=Cc2nc(-c3ccccc3)oc2OC(=O)c2cccc(Cl)c2)cc1 | 101% (inactive) | 99.2 | 101 | 97.4% (inactive) | 97.2 | 99.3 | 100% (inactive) | 98.7% (inactive) | 102% (inactive) | 99.7 | 102
CN1/C(=C\C(=O)c2cccc(S(=O)(=O)N3CCCCC3)c2)C(C)(C)c2ccccc21 | 96.8% (inactive) | 97.6 | 97.2 | 95.4% (inactive) | 97.6 | 94 | 100% (inactive) | 97.2% (inactive) | 98.3% (inactive) | 99.1 | 98.5
O=C(NCCCSc1ccccc1)c1cc(Br)ccc1O | 97.8% (inactive) | 97.1 | 99.2 | 106% (inactive) | 104 | 108 | 100% (inactive) | 93.3% (inactive) | 98.3% (inactive) | 99.1 | 99.7
O=C(Oc1c(Cl)cc(Cl)c2cccnc12)c1cccc([N+](=O)[O-])c1 | 106% (inactive) | 92.9 | 108 | 244% (active) | 183 | 236 | 133% (inactive) | 101% (inactive) | 134% (inactive) | 121 | 131
OCc1ccccc1SSc1ccccc1CO | 101% (inactive) | 99.2 | 98.5 | 149% (inactive) | 137 | 156 | 100% (inactive) | 104% (inactive) | 103% (inactive) | 101 | 99.8
Cc1ccc(N2CCN(C(=O)c3ccccc3Br)CC2)c(C)c1 | 100% (inactive) | 97.6 | 101 | 95.4% (inactive) | 92.8 | 96.1 | 98.3% (inactive) | 92.1% (inactive) | 96.9% (inactive) | 97.2 | 96.1
Cc1ccccc1NC(=O)c1ccccc1O | 94% (inactive) | 92.9 | 94 | 106% (inactive) | 101 | 108 | 101% (inactive) | 93.8% (inactive) | 100% (inactive) | 97.4 | 98.1
Cc1[nH]n(-c2ccccc2)c(=O)c1C(c1ccccc1[N+](=O)[O-])C(C#N)C#N (stereo not drawn) | 106% (inactive) | 84.6 | 98.8 | 192% (active) | 168 | 195 | 112% (inactive) | 98.9% (inactive) | 98.4% (inactive) | 113 | 81.8
COCCNC(=O)c1ccc(Cl)c(Cl)c1 | 97.2% (inactive) | 95.6 | 95.3 | 102% (inactive) | 101 | 96.1 | 100% (inactive) | 100% (inactive) | 105% (inactive) | 103 | 93.8
COc1ccc(C2CC(c3c(-c4ccccc4)c4cc(Cl)ccc4[nH]c3=O)=NN2S(C)(=O)=O)cc1OC (stereo not drawn) | 99.6% (inactive) | 101 | 98.5 | 91.5% (inactive) | 92.8 | 89.7 | 96.2% (inactive) | 98.3% (inactive) | 99.7% (inactive) | 99.1 | 98.5
O=C1C(=O)N(Cc2ccccc2)C(c2cccc(O)c2)/C1=C(\O)c1ccc2c(c1)OCCO2 (stereo not drawn) | 100% (inactive) | 100 | 100 | 95% (inactive) | 95.6 | 98.3 | 100% (inactive) | 95.2% (inactive) | 108% (inactive) | 106 | 109
CCOc1cc(C(=O)N2CCN(c3ccc(C(C)=O)cc3)CC2)cc(OCC)c1OCC | 91.8% (inactive) | 91.2 | 89.8 | 126% (inactive) | 110 | 125 | 109% (inactive) | 104% (inactive) | 106% (inactive) | 105 | 105
O=C(Cc1ccc(Cl)cc1)NNC(=S)NC(=O)c1cccs1 | 104% (inactive) | 104 | 104 | 150% (active) | 151 | 151 | 114% (inactive) | 102% (inactive) | 109% (inactive) | 115 | 104
N#C/C(=C/c1ccc(N2CCOCC2)o1)c1ccc(Br)cc1 | 96.6% (inactive) | 95.9 | 95 | 114% (inactive) | 114 | 115 | 114% (inactive) | 95.5% (inactive) | 102% (inactive) | 101 | 99.3
COc1ccc(N=Cc2nc(-c3ccccc3)oc2OC(C)=O)cc1 | 100% (inactive) | 99.1 | 101 | 107% (inactive) | 96.5 | 111 | 95.4% (inactive) | 94% (inactive) | 90.7% (inactive) | 90.9 | 88.6
CC(=O)Nc1ccc(NC(=O)c2ccccc2F)cc1 | 99.8% (inactive) | 100 | 98.6 | 94.4% (inactive) | 94.2 | 94.1 | 99% (inactive) | 100% (inactive) | 103% (inactive) | 101 | 99.3
C=CCOc1ccc(C(=O)/C=C2/C(=O)Nc3ccccc32)cc1 | 97.6% (inactive) | 93.6 | 97.2 | 113% (inactive) | 108 | 117 | 111% (inactive) | 112% (inactive) | 95.2% (inactive) | 93.2 | 93.4
Cc1ncc2c(n1)-c1cc(F)ccc1SC2 | 104% (inactive) | 105 | 103 | 87.6% (inactive) | 89.6 | 85.5 | 109% (inactive) | 94.5% (inactive) | 113% (inactive) | 116 | 109
